Source: paper PMC7906590 (ACS Omega, 2021)

What was measured:
[1] = target: adenosine A2A (hADORA2A) receptor (Homo sapiens, UniProt P29274); test: cAMP ELISA in NECA/ADA-stimulated hADORA2A-HEK293 cells; type: cell-based
[2] = Photostability of solution, HPLC purity after 1 h of light exposure; type: physicochemical; settings: 1 h light exposure
Outline: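 Test compound dissolved in acetonitrile–potassium dihydrogen phosphate solution. A reference solution was kept in the dark, and a second sample was exposed to light for 1 h. Purity of each was determined by HPLC with DAD detection.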

Chain of adenosine A2A (hADORA2A) receptor (P29274 whole entry): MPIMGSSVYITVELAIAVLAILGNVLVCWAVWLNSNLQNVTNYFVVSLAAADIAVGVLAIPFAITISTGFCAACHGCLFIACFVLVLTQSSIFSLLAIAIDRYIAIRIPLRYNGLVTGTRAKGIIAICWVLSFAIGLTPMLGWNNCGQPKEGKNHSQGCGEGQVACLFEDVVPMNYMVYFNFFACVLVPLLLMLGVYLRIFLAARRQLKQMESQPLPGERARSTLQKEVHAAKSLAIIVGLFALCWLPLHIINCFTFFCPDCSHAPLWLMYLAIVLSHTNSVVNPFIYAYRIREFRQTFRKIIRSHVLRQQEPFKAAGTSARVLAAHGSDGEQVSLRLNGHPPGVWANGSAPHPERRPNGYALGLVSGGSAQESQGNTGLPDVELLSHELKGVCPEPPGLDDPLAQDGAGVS

IC50 [1] [µM] | isomerization after 1 h of light exposure [2] | Structure (SMILES)
> 421 | – | Nc1ncnc2[nH]c(/C=C/c3ccccc3)nc12 [II-1-1, (E) -8-styryl-9H-purine-6-amine]
– | about 1/3 | CCn1c(=O)c2c(nc(/C=C/c3ccc(OC)c(OC)c3)n2C)n(CC)c1=O [Istradefylline, istradefylline]
